Data reported in ChEMBL document CHEMBL1938288, “Discovery, synthesis, and pharmacological evaluation of spiropiperidine hydroxamic acid based derivatives as structurally novel histone deacetylase (HDAC) inhibitors” (J Med Chem, 2011).

Legend:
[1] = Oral bioavailability in mouse; type: ADME, organism-based; conditions: in vivo
[2] = Clearance in mouse; type: ADME, organism-based; conditions: in vivo
K562 = assay: Antiproliferative activity against human K562 cells after 72 hrs by CellTiter-Glo luminescent cell viability assay; type: functional, cell-based; conditions: K562, 72 h
In short: (§1)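 Cells in exponential growth exposed to a range of inhibitor concentrations for 72 h. CellTiter-Glo reagent added, mixed 2 min to lyse cells, luminescence read 10 min later. IC50 derived from the concentration–response. Replicates n ≥ 2, mean shown.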

A549 = assay: Antiproliferative activity against human A549 cells after 72 hrs by CellTiter-Glo luminescent cell viability assay; type: functional, cell-based; conditions: A549, 72 h; in short: as §1
HCT-116 = assay: Antiproliferative activity against human HCT116 cells after 72 hrs by CellTiter-Glo luminescent cell viability assay; type: functional, cell-based; conditions: HCT-116, 72 h; in short: as §1
Histone deacetylase = assay: Inhibition of human HDAC in HeLa cell nuclear extracts using KI-104 Fluor de Lys as substrate by fluorescence assay; type: protein assay
In short: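 HDAC activity from partially purified HeLa nuclear extracts, using a fluorogenic acetylated histone peptide (Fluor de Lys) as substrate. Replicates n ≥ 2, mean values reported.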

SMILES	bioavailability [1] [%]	clearance [2] [mL/min/kg]	IC50 (K562) [µM]	IC50 (A549) [µM]	IC50 (HCT-116) [µM]	IC50 (Histone deacetylase) [µM]
Cc1[nH]c2ccccc2c1CCNCc1ccc(/C=C/C(=O)NO)cc1 [PANOBINOSTAT]	< 10	305				
CC(=O)N1CCC2(CC1)Oc1ccc(/C=C/C(=O)NO)cc1C2=O			> 50	> 50	> 50	> 50
O=C(NO)c1ccc2c(c1)C(=O)CC1(CCN(C(=O)c3ccccc3)CC1)O2			> 50	> 50	> 50	29
O=C(/C=C/c1ccc2c(c1)CCC1(CCN(Cc3ccccc3)CC1)O2)NO			38.6	≥ 50	28.2	9.02
CC(=O)N1CCC2(CC1)CC(=O)c1cc(/C=C/C(=O)NO)ccc1O2			9.37	26.2	5.66	0.641
CC(=O)N1CCC2(CC1)CC(=O)c1cc(C(=O)NO)ccc1O2			> 50	> 50	> 50	> 50
O=C(/C=C/c1cccc(S(=O)(=O)Nc2ccccc2)c1)NO [BELINOSTAT]	< 10	193				
CN1CCC2(CC1)CC(=O)c1ccc(/C=C/C(=O)NO)cc1O2			4.5	3.76	5.72	5.84
O=C(/C=C/c1ccc2c(c1)OC1(CCN(Cc3ccccc3)CC1)CC2=O)NO			8.94	12.2	8.41	2.173
CN1CCC2(CC1)CC(=O)c1cc(C(=O)NO)ccc1O2			> 50	> 50	> 50	> 50
O=C(CCCCCCC(=O)Nc1ccccc1)NO [VORINOSTAT]	< 10					
O=C(/C=C/c1ccc2c(c1)C(=O)C1(CCN(C(=O)c3ccccc3)CC1)O2)NO			7.43	22.1	12.3	2.55
CC(=O)N1CCC2(CC1)CC(=O)c1ccc(/C=C/C(=O)NO)cc1O2			6.08	11.3	36	1.04
O=C(/C=C/c1ccc2c(c1)C(=O)CC1(CCNCC1)O2)NO			5.77	2.72	1.59	0.082
O=C(NO)c1ccc2c(c1)C(=O)CC1(CCN(Cc3ccccc3)CC1)O2			16	22	15	24
CC(=O)NC1CC2(CCN(Cc3ccccc3)CC2)Oc2ccc(/C=C/C(=O)NO)cc21 (stereo not given)			> 50	> 50	32.8	5.15
O=C(/C=C/c1ccc2c(c1)OC1(CCNCC1)CC2=O)NO			> 50	24.8	35.5	1.41
O=C(/C=C/c1ccc2c(c1)C(=O)C1(CCN(Cc3ccccc3)CC1)O2)NO			4.11	5.94	3.1	0.932

More lines, in order of falling IC50 (K562), values ahead:

bioavailability [1] [%]	clearance [2] [mL/min/kg]	IC50 (K562) [µM]	IC50 (A549) [µM]	IC50 (HCT-116) [µM]	IC50 (Histone deacetylase) [µM]	SMILES
		3.27	4.7	3.51	1.19	O=C(/C=C/c1ccc2c(c1)C=CC1(CCN(Cc3ccccc3)CC1)O2)NO
		3.19	8.78	4.92	0.366	O=C(/C=C/c1ccc2c(c1)OC1(CCN(C(=O)c3ccccc3)CC1)CC2=O)NO
		2.95	5.25	2.33	1.21	O=C(/C=C/c1ccc2c(c1)C(O)CC1(CCN(Cc3ccccc3)CC1)O2)NO (stereo not given)
		2.61	20.2	11.8	2.99	CCOC(=O)N1CCC2(CC1)Oc1ccc(/C=C/C(=O)NO)cc1C2=O
		2.19	2.78	3.03	0.408	CCOC(=O)N1CCC2(CC1)CC(=O)c1ccc(/C=C/C(=O)NO)cc1O2
		2.08	5.27	2.14	0.14	CCOC(=O)N1CCC2(CC1)CC(=O)c1cc(/C=C/C(=O)NO)ccc1O2
		1.69	1.09	0.832	0.221	O=C(/C=C/c1ccc2c(c1)C(=O)C1(CCNCC1)O2)NO
		1.65	5.52	2.2	0.316	O=C(/C=C/c1ccc2c(c1)C(=O)CC1(CCN(C(=O)c3ccccc3)CC1)O2)NO
		0.806	1.04	0.266	0.288	CN1CCC2(CC1)CC(=O)c1cc(/C=C/C(=O)NO)ccc1O2
		0.397	1.07	0.337	0.538	CN1CCC2(CC1)Oc1ccc(/C=C/C(=O)NO)cc1C2=O
